FLuc stim CS = firefly luciferase counter-screen for stimulation assays | P08659 | ATPlite luciferase biochemical, luminescence, 10 min; 0 = ATP-free wells, 1 = DMSO control | activation factor at 10 µM | 200,000 tested, under 10 active | AID 1027;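 active means luciferase activation factor, scaled between plate controls, of at least 2 with compound at 10 µM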
Target sequence (P08659 whole entry, looked up): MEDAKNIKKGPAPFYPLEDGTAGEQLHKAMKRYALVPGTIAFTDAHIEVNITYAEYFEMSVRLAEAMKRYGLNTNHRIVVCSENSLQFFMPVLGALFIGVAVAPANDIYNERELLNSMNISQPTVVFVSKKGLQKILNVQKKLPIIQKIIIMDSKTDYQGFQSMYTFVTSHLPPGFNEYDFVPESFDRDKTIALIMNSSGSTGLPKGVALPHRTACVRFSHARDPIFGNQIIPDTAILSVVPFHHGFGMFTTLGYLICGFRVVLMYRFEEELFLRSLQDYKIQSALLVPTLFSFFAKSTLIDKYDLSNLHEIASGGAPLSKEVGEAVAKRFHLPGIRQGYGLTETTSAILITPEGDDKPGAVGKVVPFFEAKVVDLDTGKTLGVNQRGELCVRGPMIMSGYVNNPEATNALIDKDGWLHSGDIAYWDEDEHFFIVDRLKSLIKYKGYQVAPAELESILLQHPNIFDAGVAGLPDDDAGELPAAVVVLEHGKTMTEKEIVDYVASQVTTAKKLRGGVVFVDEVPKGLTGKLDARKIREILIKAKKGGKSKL
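Assay system – cell-free luciferase reagent · Medium – PBS-based ATP solution · Dosing – test compounds dosed from 2 mM stocks in 100% DMSO · Timing – 10 min, room temperature · Technique – light output (luminescence) · Measure – luminescence gain marking luciferase activators · Controls – No-ATP low control, compound-free enzyme-plus-ATP high control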
STAT1 act = increases IFN-gamma driven STAT1 reporter signal. NIH 3T3 STAT1-luciferase reporter, luminescence; 100% = IFN-gamma alone, no compound. activation (% of control), % at 5.5 µM. actives 2.6% (n = 200,000). AID 932;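 active means activation above the screen-wide mean activation plus 3 SD, cut at about 130% in these data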
FLuc inh counter = Photinus pyralis luciferase inhibition counter-screen. ATPLite firefly luciferase biochemical luminescence, 10 min. AID 1006. inhibition, % at 10 µM. actives 1.5% (n = 200,000);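 active means inhibition above about 50% when tested at 10 µM, limit read from the data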
APP 5'UTR act = APP 5'UTR luciferase reporter activation. SH-SY5Y APP 5'UTR luciferase reporter, luminescence; zero percent = DMSO vehicle wells. activation, % at 2 µM. actives 1% (n = 190,000);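 active means activation above a set limit, based on mean plus 3 SD of controls, cut at about 140% in these data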
NF-kB neuron act = raises NF-kB expression in human neuronal cells; NF-kB reporter expression; stronger effect = higher value; fold change at 12.5 µM; actives 1.6% (n = 190,000); in the data active means fold change above about 3.3
sdo1 growth = compounds rescuing growth of sdo1-depleted yeast, bone marrow failure model; z-score at 10 µM; actives 0.21% (n = 140,000); S. cerevisiae sdo1-depleted JHY4D growth rescue, OD600 30 h; stronger effect = higher value; pdr5 snq2 efflux-pump mutant strain;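 active means z-score above 3 at both the 24 hr and the 30 hr optical density reads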
Of the large screens only hits and unclear results are named; the others gave an inactive call. Hits are enriched below; roughly 4.3% of the tested compounds scored in any of these assays.

CCc1sc(NC(=O)C(C)C)nc1-c1ccccc1	none (no result: sdo1 growth)
O=C(NNS(=O)(=O)c1ccc(C(=O)NC2CCCC2)cc1)c1ccncc1	none (no result: sdo1 growth)
CCN(CC)c1ccc(/C=C/C(=O)C2C(=O)C=C(C)OC2=O)cc1 (configuration not stated)	STAT1 act 138, APP 5'UTR act 164 (no result: sdo1 growth)
CC(C)=NN/C(N)=N/C(=S)Nc1ccc(C)cc1	FLuc inh counter 54
CC1Cc2ccccc2N1C1=CC(=O)CCC1 (configuration not stated)	none (no result: sdo1 growth)
Cc1ccc(C(=O)CSc2ncnc3ccccc23)o1	STAT1 act 159 (no result: sdo1 growth)
COc1ccc(-c2cc(C(=O)OC(C)C(=O)Nc3c(C)n(C)n(-c4ccccc4)c3=O)c3ccccc3n2)cc1 (configuration not stated)	none
CC(C)CCn1nnnc1CN1CCN(C(c2ccccc2)c2ccccc2)CC1	none (no result: sdo1 growth)
CCOc1ccc(NC(=O)CN2C(=O)CSC(C)C2=O)cc1 (configuration not stated)	STAT1 act 131 (no result: sdo1 growth)
COc1ccc(N(C(C)C(=O)Nc2cccnc2)S(C)(=O)=O)cc1 (configuration not stated)	STAT1 act 130 (no result: sdo1 growth)
Cc1csc(C(C)N(C)C(=O)CCc2nnc(CCc3ccccc3)o2)n1 (configuration not stated)	none (no result: sdo1 growth)
O=C(/C=C/c1ccc2c(c1)OCO2)Nc1c(C(=O)O)[nH]c2ccccc12	FLuc inh counter 91
COc1ccc(NC(=S)NC(=O)c2ccc(Br)o2)cc1	STAT1 act 147 (no result: sdo1 growth)
CN(C)/C=C/C(=O)c1ccc(Br)s1	none (no result: sdo1 growth)
CCOC(=O)C1C(=O)C=C(c2ccc(Br)cc2)CC1c1ccco1 (configuration not stated)	none
O=C(NC(=S)Nc1ccc(Cl)cn1)c1cccs1	STAT1 act 194, FLuc inh counter 68, APP 5'UTR act 186, NF-kB neuron act 4
CCOc1ccc2nc(SCC(=O)c3cccs3)sc2c1	STAT1 act 130.8, NF-kB neuron act 4.38
O=C(NNC(=O)c1cccc(Br)c1)Nc1ccc(Cl)cc1	none (no result: sdo1 growth)
COc1nc(-c2ccccc2)ccc1-c1noc(-c2ccco2)n1	STAT1 act 145.4, NF-kB neuron act 3.72
COc1ccc2cc3cc(C(=O)NCc4ccco4)oc3nc2c1	none
O=C(O)CCC(=O)Nc1ccccc1C(=O)NCCc1ccccc1	STAT1 act 135
Cc1cc(C)c(C#N)c(Sc2ccccc2N)n1	STAT1 act 139 (no result: sdo1 growth)
c1coc(CNc2ncnc3sc4c(c23)CCCCC4)c1	none
COC(=O)CNc1c(-c2ccccn2)nc2ccc(Br)cn12	STAT1 act 150, FLuc inh counter 77
Clc1ccc(CSc2nc3ccncc3[nH]2)cc1	FLuc inh counter 97.3, APP 5'UTR act 147.2, NF-kB neuron act 7.47
Cc1ccc(C(=O)Oc2cccc(-n3cnnn3)c2)cc1	STAT1 act 135 (no result: sdo1 growth)
COC(=O)[C@@]1(Cc2ccc(OC)cc2)[C@H]2c3cc(C(=O)N4CCCC4)n(Cc4ccc(C)o4)c3C[C@H]2CN1C(=O)c1ccccc1	none
CCn1c(C)nc2cc(C(=O)N/N=C/c3ccccc3)ccc21	STAT1 act 145 (no result: sdo1 growth)
O=C(CCc1nnc(-c2ccccc2)o1)NC1CCCCC1	STAT1 act 130 (no result: sdo1 growth)
CCC1CCCCN1C(=O)c1ccc(OC2CCN(C(=O)C3CC3)CC2)cc1 (configuration not stated)	none (no result: NF-kB neuron act, sdo1 growth)
O=C(N/N=C/c1oc(O)c2ccccc12)c1ccccc1O	none (no result: sdo1 growth)
CN(C)/C=C/C(=O)c1ccc(Oc2ccccc2)cc1	STAT1 act 135, FLuc inh counter 75 (no result: sdo1 growth)
Cc1nn(-c2ccccc2)c(/N=C/c2ccccc2O)c1-c1ccccc1	none
Cc1nc2nc(N)nn2c(C)c1C/C=C/c1ccccc1	none (no result: sdo1 growth)
O=S(=O)(Cc1cc(-c2ccccc2)no1)c1ccccc1	STAT1 act 129 (no result: sdo1 growth)
Cc1ccc(CSc2nc3ccncc3[nH]2)cc1	FLuc inh counter 98.0, APP 5'UTR act 147.5, NF-kB neuron act 5.19
COc1cc(/C=N/N2CCOCC2)ccc1OCc1ccc(Cl)cc1	STAT1 act 140, APP 5'UTR act 144 (no result: sdo1 growth)
CCCCC(=O)N(CCOC)c1nnc(-c2ccccc2C)s1	none (no result: sdo1 growth)
CN(Cc1ccccc1)CC(O)COc1ccc(CNCc2ccc(Cl)s2)cc1 (configuration not stated)	none (no result: sdo1 growth)
CC(=O)N(C(C)=O)n1c(/C=C/c2ccc([N+](=O)[O-])cc2)nc2ccccc2c1=O	none (no result: sdo1 growth)
Cn1c(/C=C/c2ccccc2)nc2ccccc21	FLuc inh counter 94 (no result: sdo1 growth)
O=C(O)CCC(=O)Nc1ccccc1C(=O)Nc1ccccc1	none
COC(=O)c1sc(S(=O)(=O)N2CCCCC2C(=O)O)c(C(=O)OC)c1C (configuration not stated)	none
CCOc1cccc2c1OC(c1cc(OC)c(OC)c(OC)c1)N1N=C(c3ccc(C)o3)CC21 (configuration not stated)	FLuc inh counter 52.2, APP 5'UTR act 137.2
Cc1ccc(C2=NC(=O)/C(=C/c3cc(O)c(O)c(Br)c3)S2)cc1	FLuc inh counter 50.4 (no result: sdo1 growth)
O=C(Nc1ccc2nc(-c3cccnc3)[nH]c2c1)C12CC3CC(CC(C3)C1)C2	none
CC(C)CC(NC(=O)COc1ccccc1)C(=O)O (configuration not stated)	none
Cc1cccc(NC(=S)N(CCCN2CCOCC2)C(C)c2cc3ccccc3o2)c1C (configuration not stated)	none (no result: sdo1 growth)
c1ccc2c(c1)CC/C2=N/Nc1nc2ccccc2[nH]1	STAT1 act 137, APP 5'UTR act 180, NF-kB neuron act 3.4 (no result: sdo1 growth)
COc1ccc(-c2nnc(SCC(=O)/C(C#N)=C(\C)N)o2)cc1	STAT1 act 135.6, APP 5'UTR act 194.3, NF-kB neuron act 5.06
COc1cc(C(c2c(C)[nH][nH]c2=O)c2c(C)[nH][nH]c2=O)ccc1OCc1ccc([N+](=O)[O-])cc1	NF-kB neuron act 3.8 (no result: APP 5'UTR act)
CN(CCCC1CCCC1)C(=O)CCc1nnc(-c2ccccc2)o1	STAT1 act 148 (no result: sdo1 growth)
CC(=O)c1cccc(NC(=O)c2c(C)nn(-c3ccccc3)c2Cl)c1	none (no result: sdo1 growth)
O=C(NCCSc1ccccn1)c1ccc(Cl)cc1	APP 5'UTR act 209, NF-kB neuron act 6.1 (no result: sdo1 growth)
NS(=O)(=O)c1ccc2nc(NC(=O)c3ccc(Br)o3)sc2c1	STAT1 act 129 (no result: sdo1 growth)
Cc1ccc(CSc2ncn(-c3ccccc3)n2)cc1	none
Cn1c(=O)c(/C=C/c2ccccc2)nc2ccccc21	STAT1 act 134, APP 5'UTR act 138, NF-kB neuron act 4.2
Cc1ccc(CN(CC(=O)N/N=C/c2ccco2)S(=O)(=O)c2ccc(C)cc2)cc1	none
Cc1ccc(OCCN2C(=O)S/C(=C\c3ccc(C)o3)C2=O)cc1	none
CC1=CC2=NC(=O)/C(=C\c3cc(C)n(-c4ccccc4F)c3C)C(=N)N2O1	none
Cn1cccc1/C=C1\CC(C(C)(C)C)C/C(=C\c2cccn2C)C1=O (configuration not stated)	none
O=C(Nc1ccc(N2CCOCC2)cc1)c1cc2ccccc2o1	STAT1 act 171
Cc1snc(S(=O)(=O)/C(C#N)=N/Nc2ccc(C(F)(F)F)cc2)c1C#N	none
Cn1ccnc1C1CCCCN1Cc1nc(-c2ccc3c(c2)OCO3)no1 (configuration not stated)	none (no result: sdo1 growth)
CCC(CC)NC(=O)c1cccc(Oc2ccccc2)c1	none (no result: sdo1 growth)
CC1(C)O[C@@H]2C[C@H]3[C@@H]4C[C@H](F)C5=CC(=O)CC[C@]5(C)[C@H]4[C@@H](O)C[C@]3(C)[C@]2(C(=O)CO)O1	STAT1 act 135
O=C(CN1CCN(C2CCCCC2)CC1)c1ccc2cc[nH]c2c1	none
COc1ccc(CCNC(=O)c2cc(-c3cccs3)on2)cc1OC	none
CC1CCc2nc(NC(=O)C3COc4ccccc4O3)sc2C1 (configuration not stated)	APP 5'UTR act 168
CCOc1ccc(C(=O)Nc2cc(C)ccn2)cc1	FLuc inh counter 97, APP 5'UTR act 186, NF-kB neuron act 3.7 (no result: sdo1 growth)
CC(=O)Cc1nsc(Nc2ccc3c(c2)OCCO3)n1	STAT1 act 148

Assay outcomes as filed in PubChem BioAssay.
